Laboratory results published in PMC10842363 (Clinical cancer research : an official journal of the …, 2023).
Read-outs that look alike come from different tables or passages of the source.

Columns and labels:
[1] = tested on: HER2+ tumors, DCCs and metastases; experiment: Sequential Abemaciclib then HC4 treatment in MMTV-HER2 mice; assay type: in vivo, mouse; conditions: for GADD34 expression in primary tumors / Ki67 staining in primary tumors: 50 mpk daily, 4 weeks
kinases = experiment: KINOMEscan kinase selectivity assay; assay type: binding
Outline: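 Competition binding: kinases were T7 phage-tagged (grown in BL21-derived E. coli) or HEK-293-expressed with DNA tags. Incubated with biotinylated-ligand streptavidin beads and test compound (40x DMSO stocks) in SeaBlock/PBS/Tween/DTT buffer, 1 h RT. Eluted with 0.5 μM non-biotinylated ligand (30 min); kinase quantified by qPCR. Selectivity score S = hits/assays at a %Ctrl threshold, mutants excluded.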

[2] = In vivo pharmacokinetic study, single dose; conditions: IP administration, CD1 female mice
[3] = Repeated dosing tolerability; assay type: in vivo; conditions: repeated dosing from 30 to 100 mg/kg
[4] = Safety readouts in treated mice; assay type: in vivo
[5] = 28-day oral dosing study in mice; assay type: in vivo; conditions: oral dosing for 28 days, exposures similar to 50 mpk IP; data not shown
T-HEp3 cells = experiment: T-HEp3 HNSCC PDX i.v. injection, solitary lung DCCs in Balb/c nu/nu mice; assay type: in vivo, human; conditions: 50 mg/kg for 10 days, started 24 h after i.v. injection
EMT6 cells = experiment: EMT6 syngeneic spontaneous lung metastasis model; assay type: in vivo, Balb/c mice; conditions: 10 mg/kg
D-HEp3 cells = experiment: Chick chorioallantoic membrane; assay type: in vivo, human; conditions: 20 μM, 6-day treatment, CAM
MMTV-HER2 cells = experiment: Established metastases after tail vein injection of MMTV-HER2 cells; assay type: in vivo, mouse; conditions: 50 mg/kg for 2 weeks, started 3 weeks after tail vein injection
[6] = Mammary gland morphology in non-tumor bearing healthy mice; assay type: in vivo; conditions: 2 weeks
MMTV-HER2 tumors = experiment: Primary tumor growth in MMTV-HER2 females; assay type: in vivo, mouse
SKBR3 cells = experiment: 3D acini culture in Matrigel, SKBR3; assay type: cell-based; conditions: SKBR3, 2 μM, 10-day treatment
ZR-75-1 cells = experiment: 3D acini culture in Matrigel, ZR-75-1; assay type: cell-based; conditions: ZR-75-1, 2 μM, 10-day treatment
GADD34 [7] = conditions: MCF10A breast pre-malignant cells
GADD34 [8] = conditions: E0771 luminal B breast cancer cells
PERK [9] = biological target: T1, PERK (Homo sapiens, UniProt Q9NZJ5); conditions: MCF10A cells overexpressing HER2
T1 sequence (Q9NZJ5 30-1116): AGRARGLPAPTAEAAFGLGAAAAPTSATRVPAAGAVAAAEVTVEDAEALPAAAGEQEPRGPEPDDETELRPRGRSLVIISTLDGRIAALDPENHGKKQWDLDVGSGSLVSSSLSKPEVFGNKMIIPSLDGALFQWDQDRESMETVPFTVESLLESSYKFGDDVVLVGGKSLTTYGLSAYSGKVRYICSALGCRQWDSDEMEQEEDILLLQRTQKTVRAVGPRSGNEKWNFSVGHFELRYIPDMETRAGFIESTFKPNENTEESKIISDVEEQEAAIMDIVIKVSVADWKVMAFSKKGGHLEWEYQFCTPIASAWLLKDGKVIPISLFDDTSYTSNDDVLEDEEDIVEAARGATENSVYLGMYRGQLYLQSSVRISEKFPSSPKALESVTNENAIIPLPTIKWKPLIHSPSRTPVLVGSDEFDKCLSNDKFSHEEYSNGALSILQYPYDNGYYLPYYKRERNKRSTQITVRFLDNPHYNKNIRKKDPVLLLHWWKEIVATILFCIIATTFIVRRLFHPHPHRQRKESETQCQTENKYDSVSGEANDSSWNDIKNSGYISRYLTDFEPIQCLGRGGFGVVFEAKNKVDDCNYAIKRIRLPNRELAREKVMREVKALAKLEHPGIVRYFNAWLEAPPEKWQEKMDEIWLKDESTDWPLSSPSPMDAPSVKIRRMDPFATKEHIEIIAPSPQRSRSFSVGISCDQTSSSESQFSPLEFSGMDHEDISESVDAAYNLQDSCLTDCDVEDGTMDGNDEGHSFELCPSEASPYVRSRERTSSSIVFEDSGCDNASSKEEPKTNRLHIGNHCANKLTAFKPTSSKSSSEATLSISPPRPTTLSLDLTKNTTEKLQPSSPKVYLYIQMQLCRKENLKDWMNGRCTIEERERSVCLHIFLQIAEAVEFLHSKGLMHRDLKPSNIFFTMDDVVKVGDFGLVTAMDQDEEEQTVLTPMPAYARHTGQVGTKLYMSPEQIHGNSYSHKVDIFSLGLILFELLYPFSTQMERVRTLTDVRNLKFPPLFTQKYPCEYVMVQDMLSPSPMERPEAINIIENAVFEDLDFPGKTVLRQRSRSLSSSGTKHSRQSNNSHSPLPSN

PERK [10] = biological target: T1, PERK; conditions: HEK293 cells stimulated with Tunicamycin
MCF10A-HER2 cells [11] = conditions: MCF10A-HER2 cells treated with HC4
[12] = tested on: Fv2E-ΔNPERK fusion construct-expressing cell line; conditions: PERK dimerization induced with AP20187
PERK [13] = biological target: PERK (Mus musculus, UniProt Q9Z2B5); conditions: 50 mpk IP daily, 2 weeks
PERK (Mus musculus, UniProt Q9Z2B5), sequence (Q9Z2B5 29-1114): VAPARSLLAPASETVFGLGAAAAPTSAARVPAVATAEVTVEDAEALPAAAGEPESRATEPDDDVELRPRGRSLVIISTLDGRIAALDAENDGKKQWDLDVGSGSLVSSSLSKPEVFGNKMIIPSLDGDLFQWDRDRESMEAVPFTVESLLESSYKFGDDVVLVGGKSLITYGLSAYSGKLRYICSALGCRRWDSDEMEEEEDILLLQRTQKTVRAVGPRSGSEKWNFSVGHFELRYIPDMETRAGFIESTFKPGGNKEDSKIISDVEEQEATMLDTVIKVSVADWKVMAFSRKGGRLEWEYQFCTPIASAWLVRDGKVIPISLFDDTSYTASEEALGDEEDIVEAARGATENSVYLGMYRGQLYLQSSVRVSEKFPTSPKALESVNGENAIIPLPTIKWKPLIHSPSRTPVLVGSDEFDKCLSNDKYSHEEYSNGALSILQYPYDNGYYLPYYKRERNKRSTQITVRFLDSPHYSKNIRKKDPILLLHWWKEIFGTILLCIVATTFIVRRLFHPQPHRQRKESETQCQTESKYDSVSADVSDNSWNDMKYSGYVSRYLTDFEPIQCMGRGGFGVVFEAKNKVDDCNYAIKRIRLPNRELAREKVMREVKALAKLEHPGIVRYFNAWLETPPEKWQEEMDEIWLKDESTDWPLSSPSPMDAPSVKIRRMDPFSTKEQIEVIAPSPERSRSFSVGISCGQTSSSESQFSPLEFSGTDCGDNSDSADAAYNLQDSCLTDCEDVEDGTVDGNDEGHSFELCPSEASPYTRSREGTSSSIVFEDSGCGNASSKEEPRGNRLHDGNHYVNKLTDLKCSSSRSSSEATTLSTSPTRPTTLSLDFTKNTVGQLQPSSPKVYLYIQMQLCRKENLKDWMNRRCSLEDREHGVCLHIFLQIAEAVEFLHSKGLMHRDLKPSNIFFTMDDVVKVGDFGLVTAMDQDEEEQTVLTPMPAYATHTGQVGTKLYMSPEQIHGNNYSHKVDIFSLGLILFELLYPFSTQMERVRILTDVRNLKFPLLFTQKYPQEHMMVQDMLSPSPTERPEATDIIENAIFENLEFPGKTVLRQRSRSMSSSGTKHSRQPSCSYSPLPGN

[14] = tested on: HER2+ DCCs and metastases
[15] = tested on: HER2-driven early lesions in the mammary gland
MCF10A-HER2 cells [16] = tested on: MCF10A-HER2 cells
HER2 [17] = tested on: HER2
HER2 [18] = tested on: HER2; remark: listed apart in the source
HER2 [19] = conditions: HC4-treated vs control animals
[20] = MCF10A-HER2, 2 μM, +/- EGF 100 ng/ml
[21] = MCF10A-HER2, in presence of Thapsigargin 4 nM

For `CCN1CCN(Cc2ccc(Nc3ncc(F)c(-c4cc(F)c5nc(C)n(C(C)C)c5c4)n3)nc2)CC1` [Abema, Abemaciclib], the “GADD34 expression in primary tumors” value [1] was “increases”, the “Ki67 staining in primary tumors” value [1] was “reduces” and the “Ki67+ solitary DCCs” value ([1]; lung sections) was “almost absent”.

In the case of `Cc1cc(NC(=O)[C@H](O)c2cc(F)cc(F)c2)ccc1-c1cnc(N)c(C(=O)NC(C)C)c1` [HC4], the “specificity for EIF2AK3 (PERK) over EIF2AK1 (HRI), EIF2AK2 (PKR), EIF2AK4 (GCN2) or HER2” value (kinases; Supplementary Table S3) is reported as “high specificity”, the “KINOMEscan kinase profiling selectivity” value (kinases; compared to other PERK inhibitors, specifically GSK2656157, even at 10 μM) is reported as “exceedingly high selectivity” and the bioavailability [2] is reported as “demonstrated bioavailability”. For the same compound, the body weight [3] was “no significant changes”, the tolerability [3] was “well tolerated” and the “bone marrow cell homeostasis and peripheral blood white cells (total cell counts)” value ([4]; MMTV-HER2 females, 50 mpk IP daily, two weeks) was “did not have a significant effect”. For the same compound, the “glucose levels, bone marrow or peripheral blood cell counts, drinking and feeding behavior” value ([4]; non-tumor or cancer bearing mice, doses used) was “did not significantly affect”, the “effects on the pancreas or clinical chemistry (insulin and glucose levels)” value [5] was “no deleterious effects” and the “reduction in the number of solitary HEp3 DCCs in the lung” value (T-HEp3 cells) was ~ 3 fold. For the same compound, the primary tumor growth (EMT6 cells; 17 days, not shown) was “without affecting”, the “metastatic incidence and multiplicity of lesions per lung/animal” value (EMT6 cells; started 9 days after implanting, 17 days of treatment) was “strongly inhibited” and the “dormant D-HEp3 cells in vivo” value (D-HEp3 cells) was “eradication”. For the same compound, the “increase in cleaved caspase-3 positive D-HEp3 cells in the nodules” value (D-HEp3 cells) was 5 fold, the “frequency of already established micro-metastases” value (MMTV-HER2 cells) was “not affecting” and the “macro-metastatic lesion incidence and total metastatic burden” value (MMTV-HER2 cells) was “strongly reduce”. For the same compound, the “normal branching and morphology of the mammary gland ductal tree” value [6] was “did not affect”, the tumors showing regression (MMTV-HER2 tumors; 2-week window treatment) was “Four” and the “DNA fragmentation (TUNEL staining) in tumor sections” value (MMTV-HER2 tumors; 50 mpk daily, two weeks) was “significant increase”. The “median final tumor volume” value (MMTV-HER2 tumors; 50 mpk daily, two weeks) was “significant decrease”, the tumor growth (MMTV-HER2 tumors; overt tumors, 50 mpk daily, two weeks) was “reduced growth rate” and the “levels of proliferation (phospho-histone H3 IHC) in tumors” value (MMTV-HER2 tumors; vehicle- vs HC4-treated tumors) was “not different”. For the same compound, the “levels of apoptosis (cleaved caspase-3)” value (SKBR3 cells) was “significantly increased”, the “levels of apoptosis (cleaved caspase-3)” value (ZR-75-1 cells) was “significantly increased” and the “GADD34 expression in primary tumors” value [1] was “completely erased”. For the same compound, the “Ki67 staining in primary tumors” value [1] was “does not dramatically affect”, the “thapsigargin induced GADD34 expression” value (GADD34 [7]) was “completely eliminated” and the “thapsigargin induced GADD34 expression” value (GADD34 [8]) was “completely eliminated”. The “P-PERK (P-T980) levels” value (PERK [9]) was “effectively decreased”, the “P-PERK (P-T980) levels” value (PERK [10]) was “effectively decreased” and the “sensitivity to low dose thapsigargin treatment” value (MCF10A-HER2 cells [11]) was “sensitive”. For the same compound, the “rescue of pro-apoptotic function of strong PERK activation” value [12] was “fully rescued”, the “P-PERK inhibition in pancreatic tissue, especially pancreatic islets” value (PERK [13]; IHC) was “only partial inhibition” and the “P-PERK and P-eIF2α levels by IHC” value (PERK [13]; mammary gland ducts and pancreatic tissue) was “significant decrease”. The “decrease in P-PERK levels by western blot” value (PERK [13]; tumor lysates) was “around 50%”, the area of macro-metastases ([14]; 50 mpk IP daily, two weeks) was “not accompanied by a significant effect” and the “number and incidence of lung macro-metastases (>100 cells)” value ([14]; 50 mpk IP daily, two weeks) was “reduced”. For the same compound, the “number of DCCs in bone marrow” value ([14]; 50 mpk IP daily, two weeks) was “significantly decreased”, the “number of P-Rb positive solitary DCCs in lung” value ([14]; 50 mpk IP daily, two weeks) was “not affecting” and the “number of lung micro-metastases (2-100 cells)” value ([14]; 50 mpk IP daily, two weeks) was “significant decrease”. For the same compound, the “number of non-proliferating (P-Rb negative) single DCCs in lung” value ([14]; 50 mpk IP daily, two weeks) was “significantly reduced”, the “HER2+ circulating tumor cells in blood” value ([14]; vehicle vs HC4-treated animals) was “no significant differences” and the “mammary glandular architecture (ductal branching)” value ([15]; 24-week-old MMTV-HER2 females, 50 mpk, 2 weeks) was “less dense branching”. For the same compound, the “cytokeratin 8/18 expression in the luminal layer” value ([15]; 50 mpk, 2 weeks) was “increased expression”, the “number of occluded hyperplasias and DCIS-like lesions relative to vehicle” value ([15]; 50 mpk, 2 weeks) was “less than half” and the “hollow lumen mammary gland ducts, share of structures” value ([15]; around 20 % in control females) was “more than 60%”. The “levels of proliferation (phospho-histone H3)” value (MCF10A-HER2 cells [16]; 3D acini cultures, 2 μM, cell line not given) was “did not detect a significant change”, the “levels of apoptosis (cleaved caspase-3)” value (MCF10A-HER2 cells [16]; MCF10A-HER2, 2 μM, 10-day treatment) was “significantly increased” and the “P-AKT, P-S6 and P-ERK1/2 levels” value (HER2 [17]; [20]) was “downregulation”. For the same compound, the “basal and EGF-induced levels of P-EGFR and P-HER2” value (HER2 [17]; [20]) was “decreased”, the “levels of P-HER2 and P-AKT” value (HER2 [17]; [21]) was “decrease” and the “molecular weight of phosphorylated HER2 protein” value (HER2 [17]; [21]) was “lower molecular weight”. For the same compound, the “total HER2 levels or heterodimerization with EGFR” value (HER2 [17]; surface biotinylation and co-immunoprecipitation, data not shown) was “No obvious effect”, the “endocytosed phospho- and total HER2” value (HER2 [18]; MCF10A-HER2, reversible surface biotinylation) was “clearly increased” and the “abundance of P-HER2 and total HER2 in the cell surface” value (HER2 [18]; MCF10A-HER2, not shown) was “did not significantly alter”. The “P-HER2 levels in tumors (area and intensity score)” value (HER2 [19]) was “significantly lower”.
